For eleven compounds, IC50 results are on record in ChEMBL document CHEMBL3124767, “Synthesis, biological evaluation and molecular modelling studies of 4-anilinoquinazoline derivatives as protein kinase inhibitors” (Bioorg Med Chem, 2014).

In experiment [1] the target is Dual specificity protein kinase CLK1 (Homo sapiens, UniProt P49759). The experiment is described as follows: Inhibition of human recombinant GST-fused CLK1 expressed in Escherichia coli using GRSRSRSRSRSR as substrate. The method in brief:
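GST-tagged human CLK1 made in E. coli. Buffer A (MgCl2, EGTA, DTT, 25 mM Tris-HCl pH 7.5, heparin) with 0.15 mg BSA/mL, RS peptide substrate at 1 µg/assay, 15 µM final ATP. Run 30 min at 30 °C in triplicate. Activity is given as % of the no-inhibitor maximum after blank subtraction. Compounds screened at 10 µM; IC50 from dose-response curves (usually 0.01–10 µM).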

Experiment [2] deals with Dual specificity tyrosine-phosphorylation-regulated kinase 1A (Rattus norvegicus, UniProt Q63470). The experiment is described as follows: Inhibition of rat recombinant GST-fused DYRK1A expressed in Escherichia coli using KKISGRLSPIMTEQ as substrate by scintillation counting in presence of [gamma-33P]ATP.
Experiment [3] in a line: Inhibition of CK1 delta/epsilon in pig brain using RRKHAAIGpSAYSITA as substrate by scintillation counting in presence of [gamma-33P]ATP. Set-up: species or system Sus scrofa.
Experiment [4] has as its target Glycogen synthase kinase-3 (Sus scrofa, UniProt B2LUN4+I6LNT8). The experiment is described as follows: Inhibition of GSK3 alpha/beta in pig brain using YRRAAVPPSPSLSRHSSPHQpSEDEEE as substrate by scintillation counting in presence of [gamma-33P]ATP. Put shortly: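 Native GSK-3α/β from porcine brain, run in triplicate in buffer A (10 mM MgCl2, 1 mM EGTA, 1 mM DTT, 25 mM Tris–HCl pH 7.5, 50 µg heparin/mL) with GS-1 peptide substrate and 15 µM [γ-33P]ATP final, 30 min at 30 °C; spotted on P81 phosphocellulose, acid-washed, counted. Single 10 µM screen, then dose–response (usually 0.01–10 µM) for IC50; blank-subtracted, % of uninhibited activity.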

Experiment [5] concerns the target Cyclin-dependent kinase 5/CDK5 activator 1 (Homo sapiens, UniProt Q00535). The experiment is described as follows: inhibition of human recombinant CDK5/p25 using histone H1 as substrate by scintillation counting in presence of [gamma-33P]ATP. The format is protein-complex assay. Put shortly:
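Human recombinant CDK5/p25 in buffer A (Tris-HCl pH 7.5, MgCl2, EGTA, DTT, heparin) with 1 mg/mL histone H1 and 15 µM [γ-33P]ATP. Run 30 min at 30 °C in triplicate. P81 filter binding, phosphoric acid washes, scintillation counting. Activity is % of maximal after blank subtraction. Compounds screened at 10 µM; IC50 from dose-response curves.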

Cyclin-dependent kinase 5/CDK5 activator 1, sequence (Q00535 whole entry): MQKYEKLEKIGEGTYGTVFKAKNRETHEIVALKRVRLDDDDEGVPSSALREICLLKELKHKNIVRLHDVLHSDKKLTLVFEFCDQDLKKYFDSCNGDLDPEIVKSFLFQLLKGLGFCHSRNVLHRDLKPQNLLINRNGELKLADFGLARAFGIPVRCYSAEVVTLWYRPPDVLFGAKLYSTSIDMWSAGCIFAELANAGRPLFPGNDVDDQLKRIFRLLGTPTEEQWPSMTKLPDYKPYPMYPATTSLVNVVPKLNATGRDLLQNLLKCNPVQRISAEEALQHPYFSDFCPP
Cyclin-dependent kinase 5/CDK5 activator 1, sequence (Q15078 whole entry, further chain): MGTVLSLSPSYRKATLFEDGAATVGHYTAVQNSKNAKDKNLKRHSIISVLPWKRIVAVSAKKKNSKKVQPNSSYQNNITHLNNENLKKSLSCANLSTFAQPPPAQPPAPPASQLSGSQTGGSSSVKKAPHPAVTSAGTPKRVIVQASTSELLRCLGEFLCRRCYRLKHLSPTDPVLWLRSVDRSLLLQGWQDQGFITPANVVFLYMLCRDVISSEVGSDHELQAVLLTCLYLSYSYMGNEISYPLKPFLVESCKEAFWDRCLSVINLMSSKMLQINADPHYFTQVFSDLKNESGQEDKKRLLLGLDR
Dual specificity protein kinase CLK1, sequence (P49759 whole entry, the tested form may be a part): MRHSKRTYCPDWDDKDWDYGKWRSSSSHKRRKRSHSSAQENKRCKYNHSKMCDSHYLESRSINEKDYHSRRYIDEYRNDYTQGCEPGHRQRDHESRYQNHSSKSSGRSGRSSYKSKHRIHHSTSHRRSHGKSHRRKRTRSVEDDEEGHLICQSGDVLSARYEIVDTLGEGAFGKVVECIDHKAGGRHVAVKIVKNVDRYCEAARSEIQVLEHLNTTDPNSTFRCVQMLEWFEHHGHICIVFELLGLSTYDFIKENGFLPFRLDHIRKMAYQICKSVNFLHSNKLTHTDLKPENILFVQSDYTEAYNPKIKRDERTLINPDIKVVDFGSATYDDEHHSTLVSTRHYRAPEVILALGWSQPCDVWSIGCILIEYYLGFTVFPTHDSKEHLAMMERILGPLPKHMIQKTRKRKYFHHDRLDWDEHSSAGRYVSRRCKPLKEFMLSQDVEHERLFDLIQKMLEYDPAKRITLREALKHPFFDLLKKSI

A word on the IC50: it is the concentration that gives 50% inhibition. Regarding `COc1ccc(Nc2ncnc3cc(OC)c(OC)cc23)cc1OC`, the IC50 in experiment [1] was 1.5 µM; in experiment [2], at least 10 µM; in experiment [3], over 10 µM; in experiment [4], 3 µM; in experiment [5] it was over 10 µM.
Consider `COc1ccc(Nc2ncnc3cc(OC)c(OC)cc23)cc1`, for which the IC50 in experiment [1], in experiment [2], in experiment [3], in experiment [4] and in experiment [5] was over 10 µM each time.
Regarding `COc1cc2ncnc(Nc3ccc(C(F)(F)F)cc3)c2cc1OC`, the IC50 in experiment [1], in experiment [2], in experiment [3], in experiment [4] and in experiment [5] was over 10 µM each time.
Take `COc1cc2ncnc(Nc3ccc(OC(F)(F)F)cc3)c2cc1OC`: the half-maximal inhibitory concentration (IC50) in experiment [1], in experiment [2], in experiment [3], in experiment [4] and in experiment [5] was over 10 µM in each case.
Take `COc1cc2ncnc(Nc3ccc(NC(C)=O)cc3)c2cc1OC`: the IC50 in experiment [1], in experiment [2], in experiment [3], in experiment [4] and in experiment [5] was over 10 µM each time.
On to `COc1cc2ncnc(Nc3ccc(F)c(Cl)c3)c2cc1OC`, for which the IC50 was 7.6 µM in experiment [1]; over 10 µM in experiment [2]; over 10 µM in experiment [3]; over 10 µM in experiment [4]; over 10 µM in experiment [5].
Regarding `COc1cc2ncnc(Nc3ccc(C)c(C)c3)c2cc1OC`, the IC50 in experiment [1], in experiment [2], in experiment [3], in experiment [4] and in experiment [5] was over 10 µM each time.
Turning to `COc1cc2ncnc(Nc3ccc(C(C)=O)cc3)c2cc1OC`, the IC50 in experiment [1] is at least 10 µM; in experiment [2], over 10 µM; in experiment [3], over 10 µM; in experiment [4] it was over 10 µM; in experiment [5] it was over 10 µM.
Take `COc1cc2ncnc(Nc3cccc(C(F)(F)F)c3)c2cc1OC`: the IC50 in experiment [1], in experiment [2], in experiment [3], in experiment [4] and in experiment [5] was over 10 µM throughout.
Take `COc1cc2ncnc(Nc3ccccc3)c2cc1OC`: the IC50 in experiment [1] was at least 10 µM; in experiment [2] it was over 10 µM; in experiment [3], over 10 µM; in experiment [4], over 10 µM; in experiment [5], over 10 µM.
`O=C1Nc2cc(Br)ccc2/C1=C1/Nc2ccccc2/C1=N\O` [6BIO]: in experiment [1], the IC50 is 2.1 µM.
